Compound activity as filed in PubChem.
TAAR1 antag: antagonists of human TAAR1; CHO RD-HGA16 TAAR1, Fluo-8 calcium fluorescence, antagonist; inhibition, % at 3 µM; actives 1.5% (n = 360,000);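 active means inhibition above a per-plate cutoff, the mean inhibition of test compounds on that plate plus 3 SD, cut at about 49% in these data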;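 further: 0% = DMSO plus EC80 beta-PEA response and 100% = DMSO alone without agonist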
Target sequence (Q96RJ0 whole entry, looked up): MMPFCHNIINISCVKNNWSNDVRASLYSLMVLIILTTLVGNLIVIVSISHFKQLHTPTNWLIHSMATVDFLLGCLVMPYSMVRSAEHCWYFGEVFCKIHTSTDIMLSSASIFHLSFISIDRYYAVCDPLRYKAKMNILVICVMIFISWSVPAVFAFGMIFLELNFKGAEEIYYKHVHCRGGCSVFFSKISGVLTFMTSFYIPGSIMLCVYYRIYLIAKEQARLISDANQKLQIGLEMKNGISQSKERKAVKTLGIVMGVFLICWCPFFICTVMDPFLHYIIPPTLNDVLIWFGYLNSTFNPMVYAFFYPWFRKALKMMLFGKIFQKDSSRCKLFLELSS
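System: RD-HGA16 CHO cells with stable hTAAR1 and Gα16 | Probe or stimulus: EC80 β-phenethylamine stimulus | Dosing: 3 µM, single point | Times: Dye loading 75 min at 37 °C, then 30 min room temperature | Measured by: Fluo-8 calcium-sensitive fluorescence | Read-out basis: % inhibition of agonist calcium response | Replicates: n of 1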
OX1R antag-1: blocks the human orexin 1 receptor | O43613 | AID 485270 | OX1R-expressing cells, FRET antagonist read-out | inhibition, % at 6.6 µM | actives 1.8% (n = 330,000); in the data active means inhibition mostly above about 38%, no sharp cut-off; inactive means mostly below about 40%;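 further: 0% = agonist challenge alone and 100% = reference antagonist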
GalR3 antagonist: antagonists of human GalR3; O60755; HEK293 GalR3-CNG cAMP membrane potential fluorescence; galR3 body fused to GalR1 C-terminus; inhibition, % at 3 µM; actives 0.44% (n = 360,000);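 active means inhibition above the screen-wide average plus 3 SD, cut at about 13% in these data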;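 further: forskolin and galanin both at EC90 stimulate the cells; cAMP rise reported by CNG channel membrane potential dye signal; 0% = forskolin plus galanin with DMSO and 100% = forskolin alone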
Target sequence (O60755 1-299 limits assumed): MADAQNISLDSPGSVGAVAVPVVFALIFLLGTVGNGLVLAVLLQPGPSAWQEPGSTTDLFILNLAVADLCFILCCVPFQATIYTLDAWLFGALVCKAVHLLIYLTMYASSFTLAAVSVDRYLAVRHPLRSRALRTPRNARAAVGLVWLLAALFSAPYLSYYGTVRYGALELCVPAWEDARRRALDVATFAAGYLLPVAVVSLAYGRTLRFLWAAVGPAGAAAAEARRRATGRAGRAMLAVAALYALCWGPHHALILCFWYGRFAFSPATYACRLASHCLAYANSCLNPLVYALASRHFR
TAAR1 agonist: human TAAR1 agonism; Q96RJ0; CHO RD-HGA16 TAAR1, Fluo-8 calcium fluorescence; vehicle wells 0%, saturating PEA agonist 100%; activation, % at 3 µM; actives 0.99% (n = 360,000); AID 624467;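 active means activation above the mean activation of all test compounds in the run plus 3 SD, cut at about 38% in these data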
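System: CHO-derived RD-HGA16 cells with stable Gα16 and human TAAR1. Times: 17-24 h plating, Fluo-8 75 min 37 °C, 30 min RT. Measured by: calcium-sensitive Fluo-8 signal, excitation 470-495, emission 515-575 nm. Read-out basis: % activation relative to PEA EC100 response. Control set: DMSO and PEA EC100. Repeats: no replicates (n 1).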
OX1R antag-2: antagonists of human orexin 1 receptor | actives 0.43% (n = 330,000) | CHO/OX1R cells, Fluo-8 calcium fluorescence, orexin A | inhibition, % at 5 µM;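 active means inhibition above its plate's threshold, mean inhibition of all tested compounds on the plate plus 3 SD, cut at about 37% in these data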;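 further: 0% = orexin A challenge wells and 100% = SB-334867-A antagonist wells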
CHO parental Ca: counter-screen for OX1R antagonists: effect in parental CHO cells. AID 463079. parental CHO-K1, ATP-induced calcium, Fluo-8 fluorescence. inhibition, % at 5.6 µM. actives 0.63% (n = 330,000);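 active means inhibition above that plate's mean sample inhibition plus 3 SD, cut at about 26% in these data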;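 further: 0% = ATP-challenged DMSO wells and 100% = DMSO wells without ATP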
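Assay system: untransfected parental CHO cell line. Also added: ATP agonist challenge. Dosing: one dose, 5.6 µM nominal. Measured by: Fluo-8 fluorescence. Read-out: % inhibition. Benchmarks: ATP wells versus no-ATP DMSO wells. Repeats: no replicates.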
The depositor's hits bear a star; / = no result shown. A selection: hits, their analogues and other compounds. The true share with any hit is near 4.3%.

SMILES	TAAR1 antag	OX1R antag-1	GalR3 antagonist	TAAR1 agonist	OX1R antag-2	CHO parental Ca
CC(=O)N(C)c1ccc(C=C2C=Cc3ccccc32)cc1	42	/	-8	4	/	/
Cc1onc(-c2ccccc2)c1C(=O)N/N=C/c1cccs1	4	6	-2	1	-4	-7
COc1cc(OC)c(OC)cc1/C=N/NC(=O)c1cc(-c2cccn2C)n[nH]1	10	59*	3	10	0	-14
O=C(Nc1ccccc1O)c1ccc([N+](=O)[O-])cc1	-8	33*	-9	1	-3	16
CCn1cc(C(=O)NCc2ccc(C)cc2)c(=O)c2cc(S(=O)(=O)N(C)C)ccc21	-1	6	-12	10	-30	-14
O=C(CC[C@H]1O[C@@H](n2ccc(=O)[nH]c2=O)[C@H](O)[C@@H]1O)N[C@H](Cc1ccccc1)C(=O)NCc1ccccc1	-23	/	-2	2	/	/
COc1ccc(N2CCN(C(=O)c3cc4c(-c5cccc(OC)c5)nn(C)c4s3)CC2)cc1	8	11	-4	5	-18	-15
N=c1c(C(=O)NCc2ccco2)cc2c(=O)n3ccccc3nc2n1Cc1ccccc1	-10	63	-4	13	-6	-18
CC(=O)OCC(=O)Nc1ccc([N+](=O)[O-])cc1Cl	4	38	-3	-1	1	-7
N#Cc1c(SCc2c(Cl)cccc2Cl)nc(N)[nH]c1=S	-5	5	-5	1	10	-7
Cn1nc(-c2ccc(Cl)cc2)nc2c(=O)n(C)c(=O)nc1-2	/	91*	/	/	-16	-24
Cc1cccc(C)c1NC(=O)C(=O)NCCc1c[nH]c2ccccc12	5	13	-3	46*	-9	-12
CN(C)S(=O)(=O)c1ccc(NC(=O)N2CCN(c3cccc(C(F)(F)F)c3)CC2)cc1	9	34	-3	34	48*	39*
CCCOC(=O)c1ccc(NC(=O)c2cc(Cl)ccc2OC)cc1	-12	66*	-5	6	9	-1
CC(=O)Nc1ccc(NC(=O)Nc2cccc(Cl)c2)cc1	14	-2	-7	40*	-24	-5
O=C(NCCCn1ccnc1)c1cc2cc([N+](=O)[O-])ccc2oc1=O	-14	69*	-7	4	-8	1
COc1ccc(-c2cn3cccc(C)c3n2)cc1Br	-2	74*	-1	-2	-24	-14
CC(C)(C)c1ccc(S(=O)(=O)Nc2ccccn2)cc1	1	6	-3	16	-20	-4
CN(C)C(/C=C/Nc1cccc([N+](=O)[O-])c1)=C(C#N)C#N	19	50*	-3	2	5	-6
COc1ccccc1CN1CCNC(=O)C1CC(=O)NC1Cc2ccccc2C1 (stereo not drawn)	-14	8	-4	41*	-18	-17
CCN(C[C@H]1N[C@@](C)(C(=O)OC)[C@H]2C(=O)N(Cc3ccccc3)C(=O)[C@@H]12)C(=O)c1ccc(C(C)(C)C)cc1	51*	-1	-9	11	-21	-12
O=C(COc1ccc(Nc2ccccc2)cc1)Nc1ccncc1	28	18	-5	10	19	37*
Cc1cccc(N(C(=O)c2snc(C(N)=O)c2N)C(C(=O)NCc2ccccc2)c2ccncc2)c1 (stereo not drawn)	-18	42	-7	0	-41	-29
O=S(=O)(C=C(c1ccccc1)c1ccccc1)c1ccccc1	5	42	-5	2	43*	48*
CCNC(=O)c1cc2c(c(-c3cccc(-c4cc5ccccc5o4)c3)n1)[C@H](CCO)N(C(=O)NC(C)C)C2	56*	/	-6	12	/	/
SMILES	TAAR1 antag	OX1R antag-1	GalR3 antagonist	TAAR1 agonist	OX1R antag-2	CHO parental Ca
CC(C)(C)c1ccc(OCC(=O)Nc2ccncc2)c(Br)c1	34	35	-14	8	-19	47*
CN(CC(=O)Nc1cccc(F)c1)C(=O)c1cc(-c2ccco2)nc2ccccc12	44	16	-5	11	1	-25
COc1cccc(OCC(=O)Nc2ccncc2)c1	2	11	-11	5	0	-1
CSc1ncnc2c1ncn2CCCNc1ccc(C)c(C)c1	9	/	-6	2	/	/
O=C(CN1C2CCCC1CC(NC(=O)C1CCCCC1)C2)Nc1ccccc1C(F)(F)F (stereo not drawn)	-4	42*	-6	2	2	-6
COc1ccc(NC(=O)c2cc(-c3cc(Cl)ccc3OC)n[nH]2)c(OC)c1	54*	/	0	2	/	/
COc1ccccc1CCNC(=O)CSc1nnc2ccc(-c3ccncc3)nn12	-30	39*	3	8	-20	-12
COCCN(C(=O)COC(=O)CCc1ccccc1)c1c(N)n(Cc2ccccc2)c(=O)[nH]c1=O	-34	/	-4	1	/	/
COc1ccc(CC(N)c2csc(NC(=O)c3ccccc3)n2)cc1 (stereo not drawn)	13	/	-7	15	/	/
O=[N+]([O-])c1ccc2c(c1)S(=O)c1ccccc1-2 (stereo not drawn)	-21	75*	0	1	-6	-28
O=C(COc1ccc([N+](=O)[O-])cc1)Nc1cccnc1	-11	11	2	1	-17	-4
CC(OC(=O)c1cc(S(=O)(=O)N(C)c2ccccc2)ccc1Cl)C(=O)Nc1ccc2c(c1)OCCO2 (stereo not drawn)	12	46*	0	4	-16	-5
COC(=O)c1sccc1NC(=O)Nc1ccc(C)c(C)c1	-1	/	-4	-3	/	/
CN1CCN(c2nc(-c3cccnc3)nc3ccccc23)CC1	-1	3	-4	2	-1	-8
CCOC(=O)c1c(C)[nH]c(C(=O)COC(=O)c2ccc(O)cc2O)c1C	1	11	-7	0	-4	2
COc1ccc(NC(=O)c2ccc([N+](=O)[O-])o2)cc1	3	49*	-9	0	-14	-1
CNC(=O)c1ccc(NC(=O)C2CCN(c3ncnc4sc(C)c(C)c34)CC2)cc1	10	0	1	4	-27	-13
COC(=O)c1cccc(NC(=O)Nc2ccc(Cl)c(Cl)c2)c1	31	69*	-6	21	67*	23
O=C(CN1C(=O)c2ccc([N+](=O)[O-])cc2C1=O)NC1CCS(=O)(=O)C1 (stereo not drawn)	-6	56*	-1	1	-6	4
O=C(Nc1cccc(C(=O)NC2CC2)c1)c1ccc(Cl)c(S(=O)(=O)N2CCOCC2)c1	32	6	3	17	-23	-23
COc1cccc(C(=O)N[C@@H](CC(C)C)C(=O)N2CCC[C@H]2C(=O)NCc2ccccc2)c1	-11	/	-2	-1	/	/
CC1(C(=O)Nc2ccc(F)cc2F)CCN1C(=O)Cc1ccccc1 (stereo not drawn)	-34	/	-4	-1	/	/
COc1ccc(NC(=O)COC(=O)CCCC2=NS(=O)(=O)c3ccccc3N2)cc1	-16	6	2	39*	3	4
CCOc1ccc(CCNC(=O)c2cc3c(C)nccc3[nH]c2=O)cc1OCC	51*	25	4	13	-17	-12
